This is an account of results in ChEMBL document CHEMBL1129251 (J Med Chem, 1996).

Experiment [1] deals with T1, Adrenergic receptor alpha-1 (Rattus norvegicus) (UniProt P15823+P23944+P43140). The experiment is described as follows: Antagonistic activity against Alpha-1 adrenergic receptor in rat aorta. The format is functional, tissue-based. The essentials: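 Rat aorta rings (rats 150-300 g, either sex) contracted by cumulative phenylephrine, with and without the antagonist. KB = [B]/(DR − 1), where DR is the dose ratio in the presence and absence of the antagonist.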
T1 sequence (P15823 whole entry, looked up): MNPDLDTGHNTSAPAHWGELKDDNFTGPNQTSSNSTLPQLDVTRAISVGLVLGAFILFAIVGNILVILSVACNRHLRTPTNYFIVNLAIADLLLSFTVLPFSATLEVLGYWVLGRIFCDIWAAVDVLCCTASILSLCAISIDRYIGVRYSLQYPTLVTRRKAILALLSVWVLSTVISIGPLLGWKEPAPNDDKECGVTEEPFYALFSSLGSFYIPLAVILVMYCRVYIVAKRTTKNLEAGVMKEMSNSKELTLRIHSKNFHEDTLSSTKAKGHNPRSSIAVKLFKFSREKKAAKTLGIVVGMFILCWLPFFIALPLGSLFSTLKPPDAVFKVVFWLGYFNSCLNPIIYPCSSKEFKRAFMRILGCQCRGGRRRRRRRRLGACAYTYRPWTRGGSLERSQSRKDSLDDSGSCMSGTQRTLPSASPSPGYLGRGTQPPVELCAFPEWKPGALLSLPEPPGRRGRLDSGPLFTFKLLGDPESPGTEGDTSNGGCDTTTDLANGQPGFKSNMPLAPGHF
T1 sequence (P23944 whole entry, looked up): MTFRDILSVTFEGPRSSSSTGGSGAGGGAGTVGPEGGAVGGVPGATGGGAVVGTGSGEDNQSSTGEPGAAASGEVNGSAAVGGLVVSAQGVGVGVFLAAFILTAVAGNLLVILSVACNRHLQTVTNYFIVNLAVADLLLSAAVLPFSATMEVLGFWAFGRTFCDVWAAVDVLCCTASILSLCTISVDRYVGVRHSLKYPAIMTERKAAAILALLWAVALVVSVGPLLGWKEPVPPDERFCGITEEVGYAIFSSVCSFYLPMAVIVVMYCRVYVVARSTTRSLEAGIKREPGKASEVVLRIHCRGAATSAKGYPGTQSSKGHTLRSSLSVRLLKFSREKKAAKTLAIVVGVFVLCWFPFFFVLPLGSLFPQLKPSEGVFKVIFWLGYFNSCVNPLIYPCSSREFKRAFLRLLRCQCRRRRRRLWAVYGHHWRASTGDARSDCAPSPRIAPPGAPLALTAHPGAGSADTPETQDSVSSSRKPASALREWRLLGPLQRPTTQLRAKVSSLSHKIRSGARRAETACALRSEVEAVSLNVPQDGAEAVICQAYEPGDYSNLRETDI
T1 sequence (P43140 whole entry, looked up): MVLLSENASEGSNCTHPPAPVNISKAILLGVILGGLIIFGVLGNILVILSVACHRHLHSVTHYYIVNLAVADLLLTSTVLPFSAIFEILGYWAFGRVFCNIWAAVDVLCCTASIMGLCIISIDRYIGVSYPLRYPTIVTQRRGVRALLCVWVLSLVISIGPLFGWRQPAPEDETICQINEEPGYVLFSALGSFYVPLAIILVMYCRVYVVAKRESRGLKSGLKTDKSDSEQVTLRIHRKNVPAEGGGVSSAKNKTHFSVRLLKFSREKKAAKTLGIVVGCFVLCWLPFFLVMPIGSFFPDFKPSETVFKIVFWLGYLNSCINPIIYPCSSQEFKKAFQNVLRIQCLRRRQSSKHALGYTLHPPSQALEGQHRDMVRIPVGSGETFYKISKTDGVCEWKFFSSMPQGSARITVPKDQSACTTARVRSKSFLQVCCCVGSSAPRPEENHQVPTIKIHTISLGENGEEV

Experiment [2] addresses T2, Adrenergic receptor alpha-2 (Rattus norvegicus, UniProt P22086+P19328+P22909).
T2 sequence (P22086 whole entry): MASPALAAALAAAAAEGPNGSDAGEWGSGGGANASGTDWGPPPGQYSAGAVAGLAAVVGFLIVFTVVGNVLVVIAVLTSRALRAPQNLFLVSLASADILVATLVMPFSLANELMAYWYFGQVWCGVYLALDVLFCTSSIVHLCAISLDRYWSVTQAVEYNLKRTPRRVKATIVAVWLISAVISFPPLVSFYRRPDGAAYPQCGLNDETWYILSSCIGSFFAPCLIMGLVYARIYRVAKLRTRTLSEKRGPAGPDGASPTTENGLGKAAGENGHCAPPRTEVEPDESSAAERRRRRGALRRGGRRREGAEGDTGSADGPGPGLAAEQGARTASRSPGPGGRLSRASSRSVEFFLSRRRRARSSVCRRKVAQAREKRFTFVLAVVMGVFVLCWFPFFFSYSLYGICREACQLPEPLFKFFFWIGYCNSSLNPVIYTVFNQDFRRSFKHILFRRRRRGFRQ
T2 sequence (P19328 whole entry): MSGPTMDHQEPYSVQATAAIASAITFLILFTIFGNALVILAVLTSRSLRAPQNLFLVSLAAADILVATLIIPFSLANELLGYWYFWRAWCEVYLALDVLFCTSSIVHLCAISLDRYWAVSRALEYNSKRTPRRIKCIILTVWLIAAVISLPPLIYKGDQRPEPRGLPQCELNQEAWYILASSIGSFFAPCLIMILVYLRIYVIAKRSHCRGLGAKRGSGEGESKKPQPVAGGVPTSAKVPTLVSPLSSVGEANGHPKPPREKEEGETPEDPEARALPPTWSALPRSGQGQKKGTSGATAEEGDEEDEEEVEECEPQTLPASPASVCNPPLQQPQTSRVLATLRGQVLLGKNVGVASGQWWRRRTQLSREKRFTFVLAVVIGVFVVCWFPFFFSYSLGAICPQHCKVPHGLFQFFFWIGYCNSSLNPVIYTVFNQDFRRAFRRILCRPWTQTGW
T2 sequence (P22909 whole entry): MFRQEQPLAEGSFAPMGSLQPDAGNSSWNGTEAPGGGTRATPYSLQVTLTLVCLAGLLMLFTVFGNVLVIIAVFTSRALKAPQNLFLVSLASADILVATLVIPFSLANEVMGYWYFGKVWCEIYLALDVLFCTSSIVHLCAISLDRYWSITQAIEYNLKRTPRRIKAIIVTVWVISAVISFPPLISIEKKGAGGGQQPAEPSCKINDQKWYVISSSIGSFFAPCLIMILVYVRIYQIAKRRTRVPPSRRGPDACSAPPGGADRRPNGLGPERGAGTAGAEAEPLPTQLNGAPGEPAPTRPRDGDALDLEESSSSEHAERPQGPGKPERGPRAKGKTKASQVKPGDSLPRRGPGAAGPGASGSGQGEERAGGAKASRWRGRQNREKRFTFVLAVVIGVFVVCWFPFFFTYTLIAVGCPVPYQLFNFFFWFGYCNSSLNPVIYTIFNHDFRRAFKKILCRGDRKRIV
The experiment is described as follows: Alpha-2 adrenergic receptor binding affinity was tested against membrane preparations of rat brain using 0.2 nM [3H]rauwolscine as radioligand. The essentials:
(§1)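 Rat frontal cortex membranes at about 500 µg/mL protein, labelled with [3H]rauwolscine in Tris buffer pH 7.4 containing 10 mM EDTA. Nonspecific binding set by 10 µM phentolamine. 30 °C for 30 min, then filtration and scintillation counting, in triplicate.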

The nature of experiment [3]: alpha 2 antagonistic adrenoceptor activity in human blood platelets Potency ratio: IC50(medetomidine)/IC50(analog). The format is functional. The method in brief: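 Inhibition of epinephrine (30-100 µM)-induced primary-wave aggregation in aspirin (1 mM)-treated human platelet-rich plasma, with inhibitor added 1 min before agonist.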
Experiment [4] addresses T2, Adrenergic receptor alpha-2. The experiment is described as follows: Alpha-2 adrenergic receptor binding affinity was tested against membrane preparations of rat brain. The essentials: as §1
In experiment [5] the target is T1, Adrenergic receptor alpha-1 (Rattus norvegicus). The experiment is described as follows: Agonistic activity against Alpha-1 adrenergic receptor in rat aorta expressed as percent maximal analog response relative to phenylephrine as 100%. The format is functional, tissue-based. The essentials:
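Aorta from rats of 150-300 g, either sex. Tissue checked with 30 nM phenylephrine, then a cumulative phenylephrine curve. After 90 min the test agent was added cumulatively. Contraction expressed as % of the maximum to 1 µM phenylephrine (= 100%). EC50 is the molar 50% effective concentration; Emax is the maximal response relative to phenylephrine.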

Turning to `C/C=C(\c1c[nH]cn1)c1cccc2ccccc12`, the Kb in experiment [1] came out at 3390 nM. In experiment [2], this molecule returned a Ki of 1890 nM. Moreover, the Potency ratio in experiment [3] is given as 0.01.
For the molecule `c1ccc2c3c(ccc2c1)CCCC3c1c[nH]cn1` (stereo not given), in experiment [1], the antagonist dissociation constant (Kb) was determined as 136 nM. In experiment [4], this molecule yielded an inhibition constant Ki of 1449 nM.
Take `c1cc2c3c(cccc3c1)C(c1c[nH]cn1)CC2` (stereo not given): the Emax in experiment [5] was 38%. In addition, the Ki in experiment [2] stood at 33 nM. Moreover, the Potency ratio in experiment [3] stood at 0.2.
Turning to `CC(c1c[nH]cn1)c1cccc2ccccc12` (stereo not given), the maximum response (Emax) in experiment [5] was determined as 39%. Besides, the Ki in experiment [2] is 13 nM.
